From BindingDB's records for doi:10.1021/jm990049j (Dupont Pharmaceuticals, 2000) come the findings set out here.

The structures appear in SMILES notation. Where only a bound is given, the exact number is not on record here.

The assay concerns the target Integrin alpha-IIb/beta-3 (Homo sapiens, UniProt P08514+P05106). The assay can be described thus: Inhibition of aggregation of human gel-purified platelets (GPIIbIIIa GPP). The method, boiled down: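 Human platelets from healthy-volunteer platelet-rich plasma were gel-purified on sepharose and used at 2×10^8 platelets/mL with 1 mM CaCl2 and 1 mg/mL fibrinogen. Aggregation was measured with or without compound at several concentrations and IC50 calculated. Values are single determinations.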

Sequence of Integrin alpha-IIb/beta-3 (P05106 27-788 limits assumed): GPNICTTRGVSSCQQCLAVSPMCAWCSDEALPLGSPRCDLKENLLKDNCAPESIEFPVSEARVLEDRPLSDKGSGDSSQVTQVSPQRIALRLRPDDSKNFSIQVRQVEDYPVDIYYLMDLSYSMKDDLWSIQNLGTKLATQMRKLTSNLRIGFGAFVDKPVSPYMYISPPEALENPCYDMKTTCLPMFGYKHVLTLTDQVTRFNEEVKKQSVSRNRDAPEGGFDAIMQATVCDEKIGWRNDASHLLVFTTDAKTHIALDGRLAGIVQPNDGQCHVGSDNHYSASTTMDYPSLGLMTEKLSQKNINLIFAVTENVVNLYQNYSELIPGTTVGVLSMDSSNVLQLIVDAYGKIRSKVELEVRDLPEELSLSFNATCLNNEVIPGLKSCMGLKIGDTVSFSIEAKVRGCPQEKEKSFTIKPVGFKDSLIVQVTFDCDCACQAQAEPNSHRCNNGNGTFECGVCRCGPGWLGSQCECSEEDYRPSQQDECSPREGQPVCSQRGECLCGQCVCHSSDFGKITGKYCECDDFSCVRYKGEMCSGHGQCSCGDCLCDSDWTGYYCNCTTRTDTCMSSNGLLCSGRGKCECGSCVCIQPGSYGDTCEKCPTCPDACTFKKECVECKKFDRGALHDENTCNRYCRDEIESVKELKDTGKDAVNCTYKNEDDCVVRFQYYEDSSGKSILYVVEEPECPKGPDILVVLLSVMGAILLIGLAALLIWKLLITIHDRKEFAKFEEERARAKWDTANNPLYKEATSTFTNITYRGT
Sequence of Integrin alpha-IIb/beta-3 (P08514 32-887 limits assumed): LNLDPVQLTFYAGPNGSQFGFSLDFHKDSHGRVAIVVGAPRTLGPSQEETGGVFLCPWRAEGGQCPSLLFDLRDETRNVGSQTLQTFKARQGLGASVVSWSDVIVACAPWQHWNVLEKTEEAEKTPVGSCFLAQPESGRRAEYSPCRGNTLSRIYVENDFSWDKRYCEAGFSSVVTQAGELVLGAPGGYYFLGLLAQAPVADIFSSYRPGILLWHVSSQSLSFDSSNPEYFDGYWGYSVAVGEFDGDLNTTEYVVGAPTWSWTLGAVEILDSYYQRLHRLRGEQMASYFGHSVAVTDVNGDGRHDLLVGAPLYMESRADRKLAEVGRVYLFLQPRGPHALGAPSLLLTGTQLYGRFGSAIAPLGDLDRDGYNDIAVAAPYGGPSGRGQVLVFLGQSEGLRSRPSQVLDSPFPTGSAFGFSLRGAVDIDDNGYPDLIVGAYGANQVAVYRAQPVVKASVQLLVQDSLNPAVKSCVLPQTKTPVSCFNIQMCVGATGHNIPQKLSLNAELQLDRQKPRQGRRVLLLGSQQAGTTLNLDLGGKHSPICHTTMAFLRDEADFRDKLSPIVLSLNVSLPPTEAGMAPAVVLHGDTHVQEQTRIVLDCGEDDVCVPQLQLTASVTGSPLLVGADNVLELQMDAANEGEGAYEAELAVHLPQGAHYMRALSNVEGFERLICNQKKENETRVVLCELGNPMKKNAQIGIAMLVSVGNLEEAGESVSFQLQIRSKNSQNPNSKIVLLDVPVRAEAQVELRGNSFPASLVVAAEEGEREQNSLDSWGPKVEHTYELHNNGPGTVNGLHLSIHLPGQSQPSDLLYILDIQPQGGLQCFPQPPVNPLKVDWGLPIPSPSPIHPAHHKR
Sequence of Integrin alpha-IIb/beta-3 (P08514 891-1039 limits assumed): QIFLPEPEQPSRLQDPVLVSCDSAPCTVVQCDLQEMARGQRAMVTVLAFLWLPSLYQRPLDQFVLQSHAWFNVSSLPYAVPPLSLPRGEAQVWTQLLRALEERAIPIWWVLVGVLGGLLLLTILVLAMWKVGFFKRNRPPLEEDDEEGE

By IC50 is commonly meant the midpoint of a concentration-inhibition curve. A higher IC50 goes with lower potency. Take `CC(C)(C)c1ccc(S(=O)(=O)N[C@@H](CNC(=O)c2ccc3c(cnn3CCCNc3ncc[nH]3)c2)C(=O)O)cc1` [2-(4-tert-Butyl-benzenesulfonylamino)-3-({1-[3-(1H-imidazol-2-ylamino)-propyl]-1H-indazole-5-carbonyl}-amino)-propionic acid]: the IC50 is 2000 nM.

The molecule `COc1ccc(S(=O)(=O)N[C@@H](CNC(=O)c2ccc3c(cnn3CCCNc3ncc[nH]3)c2)C(=O)O)cc1` [3-({1-[3-(1H-Imidazol-2-ylamino)-propyl]-1H-indazole-5-carbonyl}-amino)-2-(4-methoxy-benzenesulfonylamino)-propionic acid] displayed an IC50 of 410 nM.

`O=C(NC[C@H](NS(=O)(=O)c1ccc(C(F)(F)F)cc1)C(=O)O)c1ccc2c(cnn2CCCNc2ncc[nH]2)c1` [3-({1-[3-(1H-Imidazol-2-ylamino)-propyl]-1H-indazole-5-carbonyl}-amino)-2-(4-trifluoromethyl-benzenesulfonylamino)-propionic acid] yielded an IC50 of 4400 nM. Against the preceding molecule, the IC50 is about 11-fold higher.

As to `Cc1cc(-c2ccccc2)cc(C)c1S(=O)(=O)N[C@@H](CNC(=O)c1ccc2c(cnn2CCCNc2ncc[nH]2)c1)C(=O)O` [2-(3,5-Dimethyl-biphenyl-4-sulfonylamino)-3-({1-[3-(1H-imidazol-2-ylamino)-propyl]-1H-indazole-5-carbonyl}-amino)-propionic acid], the IC50 is 74 nM.

In the case of `Cc1cc(C)c(S(=O)(=O)N[C@@H](CNC(=O)c2ccc3c(cnn3CCCNC3=NCCCN3)c2)C(=O)O)c(C)c1` [3-({1-[3-(1,4,5,6-Tetrahydro-pyrimidin-2-ylamino)-propyl]-1H-indazole-5-carbonyl}-amino)-2-(2,4,6-trimethyl-benzenesulfonylamino)-propionic acid], the IC50 was found to be 66 nM. The IC50 values of the last two molecules are within 1.5-fold of each other.

Consider `Cc1cc(C)c(S(=O)(=O)N[C@@H](CNC(=O)c2ccc3c(cnn3CCCNc3ncc[nH]3)c2)C(=O)O)c(C)c1` [3-({1-[3-(1H-Imidazol-2-ylamino)-propyl]-1H-indazole-5-carbonyl}-amino)-2-(2,4,6-trimethyl-benzenesulfonylamino)-propionic acid], for which the IC50 came out at 21 nM. Compared with the last molecule, the IC50 is about 3.1-fold lower.

`O=C(NC[C@H](NS(=O)(=O)c1ccc2ccccc2c1)C(=O)O)c1ccc2c(cnn2CCCNc2ncc[nH]2)c1` [3-({1-[3-(1H-Imidazol-2-ylamino)-propyl]-1H-indazole-5-carbonyl}-amino)-2-(naphthalene-2-sulfonylamino)-propionic acid] came in with an IC50 of 81 nM.

The molecule `O=C(NC[C@H](NS(=O)(=O)c1c(Cl)cccc1Cl)C(=O)O)c1ccc2c(cnn2CCCNc2ncc[nH]2)c1` [2-(2,6-Dichloro-benzenesulfonylamino)-3-({1-[3-(1H-imidazol-2-ylamino)-propyl]-1H-indazole-5-carbonyl}-amino)-propionic acid] came in with an IC50 of 12 nM. This IC50 is about 6.8-fold lower than that of the molecule before.

The molecule `Cc1cc(C)c(S(=O)(=O)N[C@H](CNC(=O)c2ccc3c(cnn3CCCNc3ncc[nH]3)c2)C(=O)O)c(C)c1` yielded an IC50 of 5000 nM.

`Cc1cc(C)c(NS(=O)(=O)N[C@@H](CNC(=O)c2ccc3c(cnn3CCCNc3ccccn3)c2)C(=O)O)c(C)c1` [3-[1-[3-(N-Pyridin-2ylamino)propyl]indazol-5-ylcarbonylamino]-2(S)-(2,4,6-trimethylphenylaminosulfonylamino) propionic acid] came in with an IC50 of 36000 nM.

With `Cc1cc(C)c(S(=O)(=O)N[C@@H](CNC(=O)c2ccc3c(cnn3CCCNC3=NCCN3)c2)C(=O)O)c(C)c1` [3-({1-[3-(4,5-Dihydro-1H-imidazol-2-ylamino)-propyl]-1H-indazole-5-carbonyl}-amino)-2-(2,4,6-trimethyl-benzenesulfonylamino)-propionic acid], the midpoint of inhibition, the IC50, lay at 57 nM.

`Cc1cccc(C)c1S(=O)(=O)N[C@@H](CNC(=O)c1ccc2c(cnn2CCCNc2ncc[nH]2)c1)C(=O)O` [2-(2,6-Dimethyl-benzenesulfonylamino)-3-({1-[3-(1H-imidazol-2-ylamino)-propyl]-1H-indazole-5-carbonyl}-amino)-propionic acid]: it took 74 nM to reach half-maximal inhibition (IC50).

`Cc1cc(C)c(S(=O)(=O)N[C@@H](CNC(=O)c2ccc3c(cnn3CCCNc3ccccn3)c2)C(=O)O)c(C)c1` [3-({1-[3-(Pyridin-2-ylamino)-propyl]-1H-indazole-5-carbonyl}-amino)-2-(2,4,6-trimethyl-benzenesulfonylamino)-propionic acid] yielded an IC50 of 220 nM.

`Cc1ccc(S(=O)(=O)N[C@@H](CNC(=O)c2ccc3c(cnn3CCCNc3ncc[nH]3)c2)C(=O)O)cc1` [3-({1-[3-(1H-Imidazol-2-ylamino)-propyl]-1H-indazole-5-carbonyl}-amino)-2-(toluene-4-sulfonylamino)-propionic acid] displayed an IC50 of 83 nM.

`CC(=O)Nc1ccc(S(=O)(=O)N[C@@H](CNC(=O)c2ccc3c(cnn3CCCNc3ncc[nH]3)c2)C(=O)O)cc1` [2-(4-Acetylamino-benzenesulfonylamino)-3-({1-[3-(1H-imidazol-2-ylamino)-propyl]-1H-indazole-5-carbonyl}-amino)-propionic acid] returned an IC50 of 400 nM.

The molecule `O=C(NC[C@H](NS(=O)(=O)NCc1ccccc1)C(=O)O)c1ccc2c(cnn2CCCNc2ccccn2)c1` [3-[1-[3-(N-Pyridin-2ylamino)propyl]indazol-5-ylcarbonylamino]-2(S)-(phenylmethylaminosulfonylamino) propionic acid] had an IC50 of 8100 nM. Against the preceding molecule, the IC50 is about 20-fold higher.

The molecule `O=C(NC[C@H](NS(=O)(=O)c1ccc(Cl)c(Cl)c1)C(=O)O)c1ccc2c(cnn2CCCNc2ncc[nH]2)c1` [2-(3,4-Dichloro-benzenesulfonylamino)-3-({1-[3-(1H-imidazol-2-ylamino)-propyl]-1H-indazole-5-carbonyl}-amino)-propionic acid] gave an IC50 of 790 nM.

The molecule `O=C(N[C@@H](CNC(=O)c1ccc2c(cnn2CCCNc2ccccn2)c1)C(=O)O)OCc1ccccc1` [2-Benzyloxycarbonylamino-3-({1-[3-(pyridin-2-ylamino)-propyl]-1H-indazole-5-carbonyl}-amino)-propionic acid] gave an IC50 above 10000 nM.

As to `O=C(NC[C@H](NS(=O)(=O)c1ccc(-c2ccccc2)cc1)C(=O)O)c1ccc2c(cnn2CCCNc2ncc[nH]2)c1` [2-(Biphenyl-4-sulfonylamino)-3-({1-[3-(1H-imidazol-2-ylamino)-propyl]-1H-indazole-5-carbonyl}-amino)-propionic acid], half-maximal inhibition (IC50) required 130 nM.

As to `O=C(NC[C@H](NS(=O)(=O)c1ccccc1)C(=O)O)c1ccc2c(cnn2CCCNc2ccccn2)c1` [2-Benzenesulfonylamino-3-({1-[3-(pyridin-2-ylamino)-propyl]-1H-indazole-5-carbonyl}-amino)-propionic acid], the IC50 is 290 nM.

In turn, `O=C(NC[C@H](NS(=O)(=O)c1cccc2ccccc12)C(=O)O)c1ccc2c(cnn2CCCNc2ncc[nH]2)c1` [3-({1-[3-(1H-Imidazol-2-ylamino)-propyl]-1H-indazole-5-carbonyl}-amino)-2-(naphthalene-1-sulfonylamino)-propionic acid] showed an IC50 of 39 nM. This IC50 lies about 7.4-fold lower than the previous one.

On to `CCCCS(=O)(=O)N[C@@H](CNC(=O)c1ccc2c(cnn2CCCNc2ccccn2)c1)C(=O)O` [2-(Butane-1-sulfonylamino)-3-({1-[3-(pyridin-2-ylamino)-propyl]-1H-indazole-5-carbonyl}-amino)-propionic acid], for which inhibition was half-maximal at 9000 nM (IC50).

Regarding `O=C(N[C@@H](CNC(=O)c1ccc2c(cnn2CCCNc2ncc[nH]2)c1)C(=O)O)OCc1ccccc1` [2-Benzyloxycarbonylamino-3-({1-[3-(1H-imidazol-2-ylamino)-propyl]-1H-indazole-5-carbonyl}-amino)-propionic acid], the IC50 amounted to 1000 nM. Against the preceding molecule, the IC50 is about 9-fold lower.

With `O=C(NC[C@H](NS(=O)(=O)c1ccccc1)C(=O)O)c1ccc2c(cnn2CCCNc2ncc[nH]2)c1` [2-Benzenesulfonylamino-3-({1-[3-(1H-imidazol-2-ylamino)-propyl]-1H-indazole-5-carbonyl}-amino)-propionic acid], the IC50 came out at 34 nM. This IC50 is about 29-fold lower than that of the molecule before.

In the case of `Cc1cc(C)c(S(=O)(=O)N[C@@H](CNC(=O)c2ccc3c(cnn3CCC(=O)Nc3ncc[nH]3)c2)C(=O)O)c(C)c1` [3-({1-[2-(1H-Imidazol-2-ylcarbamoyl)-ethyl]-1H-indazole-5-carbonyl}-amino)-2-(2,4,6-trimethyl-benzenesulfonylamino)-propionic acid], the IC50 was 4000 nM.

Molecule `O=C(NC[C@H](NS(=O)(=O)c1ccc(Cl)cc1)C(=O)O)c1ccc2c(cnn2CCCNc2ncc[nH]2)c1` [2-(4-Chloro-benzenesulfonylamino)-3-({1-[3-(1H-imidazol-2-ylamino)-propyl]-1H-indazole-5-carbonyl}-amino)-propionic acid] had an IC50 of 260 nM. Compared with the last molecule, the IC50 is about 15-fold lower.

As to `CC(C)COC(=O)N[C@@H](CNC(=O)c1ccc2c(cnn2CCCNc2ccccn2)c1)C(=O)O` [2-Isobutoxycarbonylamino-3-({1-[3-(pyridin-2-ylamino)-propyl]-1H-indazole-5-carbonyl}-amino)-propionic acid], the IC50 came out at 25000 nM.

As to `O=C(NC[C@H](NS(=O)(=O)Nc1ccccc1)C(=O)O)c1ccc2c(cnn2CCCNc2ccccn2)c1` [3-[1-[3-(N-Pyridin-2ylamino)propyl]indazol-5-ylcarbonylamino]-2(S)-(phenylaminosulfonylamino) propionic acid], the IC50 came out at 7800 nM.

`Cc1cc(C)c(S(=O)(=O)N[C@@H](CC(=O)Nc2ccc3c(cnn3CCCNc3ccccn3)c2)C(=O)O)c(C)c1` [N-{1-[3-(Pyridin-2-ylamino)-propyl]-1H-indazol-5-yl}-2-(2,4,6-trimethyl-benzenesulfonylamino)-succinamic acid] returned an IC50 of 41000 nM. This IC50 is about 5.3-fold higher than that of the molecule before.
